# Most compounds without a hit are left out; they make up all but 3% or so of the library.
# 5HT1E ag = agonists of human 5-HT1E serotonin receptor. CHO 5-HT1E Ga15 NFAT-bla reporter, FRET; 0% DMSO wells, 100% control agonist wells. activation, % at 6 µM. P28566. actives 0.69% (n = 65,000);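 active means activation above a set limit, the screen-wide mean activation plus 3 SD, cut at about 8.5% in these data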;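 further: 100% = positive control agonist at 1 µM giving full maximal response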
# S1P1 ag-PAM = S1P1 (human) agonism or agonism potentiation; P21453; S1P1 CRE-bla cells, forskolin, beta-lactamase FRET, potentiator mode; S1P1 agonist co-added at EC20, 2 nM; 100% = saturating reference agonist, 0% = basal; activation, % at 9.5 µM; actives 0.57% (n = 56,000); AID 449;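 active means activation above a cutoff set at the mean activation of all tested compounds plus 3 SD, cut at about 54% in these data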;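 further: forskolin at 4 µM as EC80 and the EC20 agonist is SEW2871; 100% = SEW2871 at its EC100 plus forskolin at EC80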
# S1P3 agonist = agonists of human S1P3 receptor; S1P3 NFAT-BLA reporter cells, agonism, FRET ratio; relative to 1 µM S1P, basal subtracted; activation, % at 4.5 µM; actives 0.1% (n = 60,000);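 active means activation above the screen-wide mean plus 3 SD, cut at about 4.5% in these data, passing the limit was not always enough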
# Target sequence (Q99500 whole entry, looked up): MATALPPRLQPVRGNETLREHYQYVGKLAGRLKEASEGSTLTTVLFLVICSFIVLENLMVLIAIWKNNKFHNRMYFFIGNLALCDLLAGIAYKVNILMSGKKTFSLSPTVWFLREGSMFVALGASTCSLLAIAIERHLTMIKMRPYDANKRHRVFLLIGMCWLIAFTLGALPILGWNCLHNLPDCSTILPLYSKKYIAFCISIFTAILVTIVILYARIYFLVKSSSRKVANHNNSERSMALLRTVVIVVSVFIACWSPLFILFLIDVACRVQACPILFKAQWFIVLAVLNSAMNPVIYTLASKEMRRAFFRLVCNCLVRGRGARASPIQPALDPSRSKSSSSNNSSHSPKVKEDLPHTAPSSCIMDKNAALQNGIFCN
#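 Benchmarks: high control 1 µM S1P / System: stable CHO line with human S1P3, Gα16, NFAT-BLA reporter / Dosing: single compound concentration, 4.5 µM final / Timing: 4 h compound at 37 °C, 2 h substrate at RT / Measured by: FRET β-lactamase substrate fluorescence, excitation 405 nm, 460/535 nm emission ratio, background-subtracted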
# HTR1A agonist = activates the human 5-HT1a serotonin receptor | AID 567 | CHO 5-HT1a Ga15 NFAT-bla reporter, FRET ratio; 0% basal, 100% maximal reference agonist | P08908 | activation, % at 10 µM | actives 0.56% (n = 65,000);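 active means activation above the screen-wide mean activation plus 3 SD, cut at about 19% in these data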;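 further: 0% = DMSO wells and 100% = 5-CT at EC100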
# HTR1E antagonist = antagonists of human 5-HT1E serotonin receptor | CHO 5-HT1E Ga15 NFAT-bla reporter, FRET, antagonist | inhibition, % at 6 µM | actives 0.99% (n = 65,000) | AID 571 | P28566;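 active means inhibition above a set limit, the mean inhibition across every tested compound plus 3 SD, cut at about 29% in these data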;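 further: signal is the 460 over 535 nm emission ratio of beta-lactamase substrate; 0% = agonist plus DMSO wells and 100% = wells without agonist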
# 5HT1a antag = 5-HT1a (human) receptor antagonism. CHO 5-HT1a Ga15 NFAT-bla reporter, antagonist mode. inhibition, % at 10 µM. actives 0.68% (n = 62,000);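 active means inhibition above the mean of all tested compounds plus 3 SD, cut at about 43% in these data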;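 further: receptor stimulated by 5-CT agonist at 100 nM near EC80; beta-lactamase reporter measured by ratiometric fluorescence of a cleavable substrate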
# An asterisk follows results filed as active; x = no result shown.
SMILES,5HT1E ag,S1P1 ag-PAM,S1P3 agonist,HTR1A agonist,HTR1E antagonist,5HT1a antag
COc1ccc(-c2cc(N)n(S(=O)(=O)c3c(F)c(F)c(F)c(F)c3F)n2)cc1OC,0,17,0,0,33*,46*
O=C(Nc1ccc(F)cc1)N1CCN(c2nc3ccccc3s2)CC1,12*,22,-2,1,-12,-6
NC(=O)c1oc2ccc(Cl)cc2c1N,-1,10,-1,2,-2,1
COc1cccc2c1N1C(=O)c3c(C(=O)O)cccc3C1CC2(C)C (centres undefined),0,3,-1,-2,-1,0
COc1ccc(CC(=O)OC(C)CN2CCCC2)cc1 (centres undefined),0,-13,0,-6,-3,11
O=C(Nc1ccc(N2CCOCC2)c(Cl)c1)c1c(F)c(F)c(F)c(F)c1F,-1,x,-1,-7,14,0
Cc1ccc(-c2noc(CCC(=O)NCCc3ccccc3Cl)n2)cc1,21*,0,-1,-1,1,14
O=C(NCCCn1ccnc1)c1ccncc1,1,-13,-1,0,-7,0
O=C(Nc1nncs1)c1c(F)c(F)c(F)c(F)c1F,1,x,0,5,-4,8
Clc1ccc(-n2nnnc2Sc2ncnc3sccc23)cc1,0,82*,1,-2,82*,69*
CCn1cc(C(=O)NCc2ccc(C)o2)c2cc(OC)c(OC)cc2c1=O,-1,-38,0,1,29*,10
COc1ccc(/C=N\n2nnc3ccccc32)cc1,0,29,0,-4,-3,4
COc1ccc(OC)c(NC(=O)CN(c2ccc(C)cc2)S(=O)(=O)c2c(C)noc2C)c1,2,2,0,3,2,22
CCn1c(SCc2ccc(C(=O)OC)o2)nc2sc3c(c2c1=O)CCCC3,9.3*,-17,0,-2,-11,6
Cc1cc(NC(=O)c2c(F)c(F)c(F)c(F)c2F)no1,0,x,-1,-1,8,-6
COc1cccc(C2CC(=O)Nc3cc4c(cc32)OCCO4)c1OC(C)C (centres undefined),1,-23,-1,-1,6,12
Cc1c(C(=O)N2CCOCC2)[nH]c2c1C(=O)CC(c1ccccc1Cl)C2 (centres undefined),40*,-18,-2,-1,10,20
O=c1c(-c2nc3ccccc3o2)c2oc3ccccc3n2c2ccccc12,0,-73,0,-2,-14,-18
Cn1c(CCNC(=O)c2ccco2)nc2cc(NS(=O)(=O)c3ccccc3)ccc21,0,-5,-1,3,3,-7
CCOc1cc(-c2cc(-c3ccc(N)cc3)nc(N)c2C#N)ccc1O,2,0,1,6,30*,4
Cc1ccc(C2N(c3ccc(F)cc3)C(=O)C3CCCN32)cc1 (centres undefined),1,-9,2,-3,-14,-10
CCOc1cc(C(=O)CSc2nnc(CNc3ccc(Cl)cc3)o2)ccc1NC(=O)CC,4,12,-1,-2,58*,32
C=CCS/C(=N\n1cnc2ccccc2c1=O)N1CCCCC1,0,2,-1,99*,2,1
COc1cccc(NC(=O)N2CCN(c3cccc(C)c3)C(C)C2)c1 (centres undefined),0,7,0,-2,3,15
O=C(CSc1nc2ccccc2c(=O)n1CC1CCCCC1)N1CCOCC1,0,2,-4,2,3,x
SMILES,5HT1E ag,S1P1 ag-PAM,S1P3 agonist,HTR1A agonist,HTR1E antagonist,5HT1a antag
COc1ccc(-c2nnc3sc(-c4cccs4)nn23)cc1OC,1,-29,0,1,36*,-16
CCOC(=O)C(O)(NC(=O)c1cccnc1)C(F)(F)F (centres undefined),10*,8,-1,-2,0,-2
CCOc1ccc(C(=O)N(C)C2CCS(=O)(=O)C2)cc1 (centres undefined),-1,x,-1,0,-2,0
FC(F)(F)c1cccc(N2Cc3ccccc3C2)c1,11*,10,0,-1,-10,6
COc1ccc(-c2nnc(NC(=O)c3ccc(S(=O)(=O)N4CCCc5ccccc54)cc3)o2)cc1,0,10,0,-1,-2,62*
Cn1cccc1C(=O)Nc1nc(-c2ccccn2)cs1,0,6,1,-1,2,15
Oc1c(CN2CCc3ccccc3C2)cc(Cl)c2cccnc12,0,11,-3,30*,18,25
COc1cccc(N2CCN(C(=O)c3ccc(=O)oc3)CC2C)c1 (centres undefined),12*,-7,-4,2,1,x
COc1ccc(/C=C/C(O)=C2/C(=O)N(C)C3(C)CC2c2ccccc2O3)cc1 (centres undefined),0,-5,-1,-1,20,46*
COC(=O)c1ccc(NC(=O)CCn2cccc2)cc1,9.6*,-7,-1,-2,-6,4
COc1ccccc1C(=O)Nc1ccc(C(=O)O)cc1,0,-23,0,74*,-9,0
CC1(C)Cc2cccc(OCC(O)CNCc3ccccn3)c2O1 (centres undefined),0,14,-2,-1,10,21
CCC(O)CNc1nc(-n2nc(C)cc2C)nc2sc3c(c12)CCCC3 (centres undefined),-1,-50,1,2,2,0
COc1ccc(NC(=O)CSc2ccccn2)cc1OC,0,-21,0,-3,-5,-10
Cn1c(=O)c2ncn(CC(=O)Nc3ccc4oc(-c5cccc6ccccc56)nc4c3)c2n(C)c1=O,0,-6,-1,-1,1,-1
Cc1ccccc1-c1nc(CN2CCC(C(=O)NCCCN3CCOCC3)CC2)c(C)o1,0,-1,0,2,5,0
COC(=O)Nc1nc2ccc(C(=O)c3ccccc3)cc2[nH]1,1,13,-6,-2,75*,x
C/C=C/COC(=O)c1[nH]c2c(c1C)C(=O)CC(c1ccco1)C2 (centres undefined),0,1,-2,-3,78*,64*
COc1ccc2ncn(-c3ccccc3)c2c1,-1,68*,-2,-4,16,23
C=CCOc1cccc(C2C(C(=O)c3ccco3)=C(O)C(=O)N2CCN(CC)CC)c1 (centres undefined),0,-11,0,20*,-6,0
C=CCN1C(=O)CC(C(=O)NC)SC1=Nc1ccc(C(=O)OCC)cc1 (centres undefined),0,-3,-1,1,-9,x
COC(=O)c1ccc2c(=O)n(C3CCCCC3)c(SCC#N)nc2c1,0,87*,3,1,-1,-16
Cn1c(=O)c2nc(-c3ccc(Cl)cc3Cl)oc2c2ccccc21,2,5,0,1,-6,-15
